The nature of test [1]: inhibitors of TNFa-induced NFkB p65 translocation, primary screen, imaging, HUVEC, MLSMR starter and 10KST1 sets (AID 438).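 For inhibition: signal is the nuclear over cytoplasmic p65 intensity ratio per well.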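 Note: compound added about 3h40 before a 20 min TNFalpha stimulation.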 Conditions: HUVEC TNFa-induced p65 nuclear translocation; cell count: measured here: nuclei count (cytotoxicity indicator), at 2.08 µM; inhibition: at 2 µM, stronger effect = higher value, 0% TNFa-plus-vehicle, 100% no-TNFa wells.
Test [2] in a line: endothelial E-selectin expression blockers – imaging, HUVEC, immunofluorescence, MLSMR starter and 10KST1 sets, primary screen (AID 487;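 active = visually confirmed hit in the image check and inhibition above 20%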;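 for inhibition: signal is fraction of cell area covered by stained E-selectin grains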;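 for nuclei count: 100% = median nuclei count of all wells on the same plate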). Conditions: HUVEC TNFalpha-induced E-selectin immunofluorescence imaging, at 2 µM; inhibition: stronger effect = higher value; nuclei count: measured here: cell number, toxicity.
The nature of test [3]: Primary imaging screen for DUSP6 inhibitors that restore phospho-Erk in transfected HeLa cells, chemical complementation (AID 609;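 active = compounds giving at least 50% inhibition in the cell-based MKP-3 phosphatase rescue imaging test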;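 for inhibition: phospho-Erk level distribution per well compared with pooled transfected vehicle control wells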). Conditions: HeLa MKP-3 transfected, phospho-Erk imaging KS statistic, at 10 µM, cells stimulated with TPA for 15 min.
Test [4] deals with Dual specificity protein phosphatase 6 (Homo sapiens) (UniProt Q16828). The description is as above. Conditions: HeLa MKP-3 transfected, phospho-Erk imaging KS statistic; at 10 µM; stronger effect = higher value; cells stimulated with TPA for 15 min.
Sequence of Dual specificity protein phosphatase 6 (Homo sapiens) (Q16828 whole entry, looked up): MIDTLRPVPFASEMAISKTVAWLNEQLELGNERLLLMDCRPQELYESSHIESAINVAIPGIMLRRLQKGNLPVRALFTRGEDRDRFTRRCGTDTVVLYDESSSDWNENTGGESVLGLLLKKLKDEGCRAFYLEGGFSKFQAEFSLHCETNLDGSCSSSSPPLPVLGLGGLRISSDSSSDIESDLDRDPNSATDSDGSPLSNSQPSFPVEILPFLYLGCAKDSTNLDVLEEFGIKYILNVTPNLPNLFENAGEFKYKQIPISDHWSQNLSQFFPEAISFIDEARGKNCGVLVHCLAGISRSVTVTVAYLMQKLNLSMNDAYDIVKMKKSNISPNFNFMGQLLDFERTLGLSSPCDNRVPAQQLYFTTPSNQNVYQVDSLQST
Test [5] has as its target Voltage-gated potassium channel subunit beta-2 (Rattus norvegicus) (UniProt P62483). As to the kind of experiment: inhibitors of rat Kvbeta2 reductase activity – biochemical, NADPH fluorescence, primary screen (AID 622;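 active = fluorescence slope higher than the sample average by over 3 SD, cut at about -0.22 in these data, passing the limit was not always enough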;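 note: slope of raw intensity against log time taken from 70 to 1610 s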). Conditions: recombinant KvBeta, 4-cyanobenzaldehyde reduction, at 10 µM, stronger effect = higher value.
For test [6] the target is unchanged. As to the kind of experiment: enhancers of rat Kvbeta2 NADPH turnover – biochemical, NADPH fluorescence, primary screen (AID 623;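 active = NADPH fluorescence slope more negative than the mean of all samples by about 3 SD, 99.7% confidence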;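 note: fluorescence intensity change per second fitted from 20 to 320 s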). Conditions: Recombinant KvBeta, NADPH fluorescence decrease slope, 10 min; at 10 µM; stronger effect = lower value.
Test [7] addresses Alpha-2C adrenergic receptor (Homo sapiens) (UniProt P18825). Description: compounds altering alpha2C-coupled GIRK flux – cell-based, HEK293 alpha2C/GIRK1/2, thallium flux, primary screen (AID 624;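 active = fluorescence slope after compound addition differing from the mean of all screened samples at 99.7% confidence, in either direction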;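 note: slope of fluorescence ratio to pre-addition baseline per second over 15 to 24 s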). Conditions: thallium flux BTC fluorescence, at 10 µM, actives lie on both sides.
Test [8] is described as follows: inhibitors of larval lipid processing in zebrafish, primary screen, whole organism, PED6 fluorescence, gall bladder and intestine (AID 686;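 active = a full or partial loss of lipid-probe fluorescence in the fish gall bladder, intestine or both, judged by eye; inactive = no fluorescence loss, or compound toxic to the fish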;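 note: larvae 5 to 7 days old with five fish per well; signal comes from phospholipase A2 cleavage of quenched PED6 carried via bile; overnight exposure to compound and PED6 before scoring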). Conditions: Zebrafish larvae PED6 lipid processing, fluorescence scoring; screened at 20 µM (by protocol). In a few lines: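 Test system – live zebrafish larvae aged 5-7 days, whole organism · Buffer or medium – E3 fish medium · Reagent – quenched phospholipase substrate PED6, 100 nM final, ingested by larvae · Doses – 20 µM single dose · Incubation – overnight compound and PED6 incubation · Technique – visual fluorescence microscopy scoring of gall bladder, gut · Read-out basis – visual per-well fluorescence inhibition score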

A short description of test [9]: loss of swimming-algae plug formation – whole organism, Chlamydomonas reinhardtii, WT vs cilia-less mutant, absorbance, 96-well, primary screen (AID 463189;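 active = inhibition at or above 50% relative to wild type and mutant plate controls; inactive = inhibition below 50%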;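 note: 0% = wild type cc124 cells in DMSO and 100% = ciliumless bld1 mutant cells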). Conditions: Chlamydomonas reinhardtii gravitaxis, OD600 absorbance, 2 days; at 10 µM; stronger effect = higher value.
Where [10] appears, read: measured here: cell density z-score.
The mark [11] stands for this setting: measured here: nuclear c-Myc green intensity z-score.
The mark [12] stands for this setting: measured here: nuclear pErk red intensity z-score, stronger effect = higher value.

These results are taken from PubChem BioAssay.

Calls of active or inactive are those of the source.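 Rule for the calls, unless noted: active = inhibition above 20% together with a positive visual image hit; inconclusive = visual image hit but inhibition not above 20%; inactive = no visual image hit.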

As a reminder, the inhibition is the change of the read-out against control, counted positive when it falls.

Sequence of Alpha-2C adrenergic receptor (Homo sapiens) (P18825 whole entry, looked up): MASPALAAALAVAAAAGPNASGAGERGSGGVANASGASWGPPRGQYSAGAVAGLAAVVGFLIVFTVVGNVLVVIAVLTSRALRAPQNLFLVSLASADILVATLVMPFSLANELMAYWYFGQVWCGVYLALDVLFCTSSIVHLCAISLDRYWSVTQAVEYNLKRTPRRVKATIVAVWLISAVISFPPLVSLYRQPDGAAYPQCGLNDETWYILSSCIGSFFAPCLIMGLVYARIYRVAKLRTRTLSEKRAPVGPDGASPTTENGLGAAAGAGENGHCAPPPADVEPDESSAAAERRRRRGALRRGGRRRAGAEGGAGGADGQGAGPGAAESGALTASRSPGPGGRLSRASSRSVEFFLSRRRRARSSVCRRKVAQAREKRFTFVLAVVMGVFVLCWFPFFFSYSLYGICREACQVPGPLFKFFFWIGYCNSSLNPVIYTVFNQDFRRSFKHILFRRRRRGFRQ
Sequence of Voltage-gated potassium channel subunit beta-2 (Rattus norvegicus) (P62483 whole entry, looked up): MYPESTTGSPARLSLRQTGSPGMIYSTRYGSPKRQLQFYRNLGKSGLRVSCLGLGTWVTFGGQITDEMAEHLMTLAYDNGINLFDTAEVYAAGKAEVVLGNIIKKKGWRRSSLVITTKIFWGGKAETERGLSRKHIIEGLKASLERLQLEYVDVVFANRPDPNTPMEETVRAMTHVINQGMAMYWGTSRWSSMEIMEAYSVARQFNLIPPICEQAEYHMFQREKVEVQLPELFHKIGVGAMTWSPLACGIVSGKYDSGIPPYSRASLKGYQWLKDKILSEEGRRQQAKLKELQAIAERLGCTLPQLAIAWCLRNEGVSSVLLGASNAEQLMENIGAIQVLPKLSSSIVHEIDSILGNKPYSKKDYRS

For `Cc1cc2c(c(=O)n1Cc1cccnc1)C(c1ccccc1)C(C#N)=C(N)O2` (centres undefined), the cell count in test [1] turned out to be 550. Moreover, the inhibition was -28.8% (inactive) in [1], -50% (inactive) in [2], -6.06% (inactive) in test [4] and 22.9% (inactive) in test [9]. For the same compound, the nuclei count in test [2] came to 160%. Besides, the z-score is -0.164 in test [3] (setting [10]), -2.06 in test [3] (setting [11]) and -1.42 in test [3] (setting [12]). Besides, the fluorescence slope in [5] was -0.537 (inactive). Also, the NADPH fluorescence slope in [6] was -2.7e-05 (inactive). Moreover, the slope in test [7] is 0.00757 (inactive). For the same compound, the call in test [8] was inactive.
Turning to `O=c1oc2c3c4c(cc2c(C(F)(F)F)c1CCN1CCOCC1)CCCN4CCC3`, the cell count in test [1] turned out to be 507. In addition, the inhibition in test [1] is -1% (inactive); in [2], -59.8% (inactive); in [4], -4.78% (inactive); in test [9], -7.21% (inactive). Also, the nuclei count in test [2] was determined as 160%. Also, the z-score is -0.81 in test [3] (setting [10]), 0.512 in test [3] (setting [11]) and -1.2 in test [3] (setting [12]). Besides, the fluorescence slope in [5] is -0.315 (inactive). In test [6], the NADPH fluorescence slope was -4.5e-05 (inactive). Also, the slope in [7] is 0.0309 (active). The outcome in test [8] was inactive.
Take `Cc1c([C@H]2[C@@H](CC#N)C2(C)C)c2ccccc2n1C`: the cell count in test [1] came to 637. For the same compound, the inhibition was -3.8% (inactive) in test [1], -51.3% (inactive) in test [2], -6.48% (inactive) in test [4] and 11.5% (inactive) in [9]. The nuclei count in [2] amounted to 153%. Also, the z-score is -0.588 in test [3] (setting [10]), 0.872 in [3] (setting [11]) and 0.83 in test [3] (setting [12]). Besides, the fluorescence slope in [5] is -0.536 (inactive). Moreover, the NADPH fluorescence slope in test [6] was -9.2e-05 (inactive). In addition, the slope in [7] was 0.00537 (inactive). In test [8], the compound was called inactive.
Regarding `CCCCOc1ccc(CN(C)c2ncnc(N)n2)cc1`, the cell count in test [1] was 657. Besides, the inhibition in test [1] is -1.7% (inactive); in test [2] it was -51.5% (inactive); in test [4], 5.57% (inactive); in [9], 29.8% (inactive). This compound came in with a nuclei count in test [2] of 180%. Moreover, the z-score was -0.491 in test [3] (setting [10]), 0.207 in test [3] (setting [11]) and -0.506 in test [3] (setting [12]). Further, the fluorescence slope in test [5] was -0.503 (inactive). Besides, in test [6], the NADPH fluorescence slope was -0.00011 (inactive). The slope in [7] was 0.00652 (inactive). Also, the compound was classed as inactive in test [8].
As for `CCOc1ccc2c(C)nc(NC3=NC(C)(C)C=C(C)N3)nc2c1`, in test [1], the cell count is 641. The inhibition in test [1] was -3.1% (inactive); in [2], 46.4% (inactive); in test [4] it was -9.66% (inactive); in test [9] it was 19.3% (inactive). In [2], this compound registered a nuclei count of 158%. Moreover, the z-score was -1.28 in [3] (setting [10]), 1.6 in test [3] (setting [11]) and 1.26 in test [3] (setting [12]). Besides, the fluorescence slope in test [5] was -0.373 (inactive). Also, the NADPH fluorescence slope in [6] is -4.2e-05 (inactive). The slope in [7] was 0.00624 (inactive). Moreover, the call in test [8] was inactive.
On to `Cc1cc(=O)oc(C)c1C(=O)NCCN1CCOCC1`, for which the cell count in test [1] was 476. Also, the inhibition was -0.5% (inactive) in test [1], -10.6% (inactive) in [2], -1.75% (inactive) in test [4] and 21.9% (inactive) in test [9]. This compound displayed a nuclei count in [2] of 92.4%. The z-score in test [3] (setting [10]) was -0.82; in test [3] (setting [11]), 0.575; in test [3] (setting [12]), 1.34. Also, the fluorescence slope in test [5] was -0.491 (inactive). The NADPH fluorescence slope in test [6] was -1.8e-05 (inactive). Besides, the slope in test [7] was 0.00592 (inactive). Besides, in [8], the compound was called inactive.
With `CC(=O)N[C@H]1C[C@@H]1c1ccccc1`, the cell count in [1] was found to be 404. Besides, the inhibition is -8.9% (inactive) in test [1], 0.6% (inactive) in [2], 6.04% (inactive) in test [4] and -14.5% (inactive) in [9]. In test [2], this compound displayed a nuclei count of 103%. For the same compound, the z-score was 0.812 in test [3] (setting [10]), -0.111 in test [3] (setting [11]) and -1.93 in [3] (setting [12]). Besides, the fluorescence slope in test [5] is -0.4 (inactive). Further, the NADPH fluorescence slope in test [6] was 3.1e-05 (inactive). Also, the slope in test [7] was 0.00883 (inactive). For the same compound, the outcome in [8] was inactive.
On to `Cc1ccc(C(=O)C2=C(O)C(=O)N(c3ncccn3)C2c2ccc(Cl)cc2)o1` (centres undefined), for which the cell count in [1] is 371. For the same compound, the inhibition in test [1] is -10.1% (inactive); in test [2] it was 14.5% (inactive); in [4] it was 7.83% (inactive); in [9], 5.76% (inactive). In addition, the nuclei count in test [2] came out at 94.4%. The z-score is -1.13 in test [3] (setting [10]), -0.679 in test [3] (setting [11]) and 0.195 in [3] (setting [12]). In addition, the fluorescence slope in [5] was -0.331 (inactive). For the same compound, the NADPH fluorescence slope in [6] is -1.3e-05 (inactive). In test [7], the slope was 0.00456 (inactive). Moreover, the compound was called inactive in [8].
Turning to `CCCC(=O)Nc1sc2c(c1C#N)CCCC2`, in test [1], the cell count is 385. The inhibition in [1] is 7.8% (inactive); in test [2], -83.9% (inactive); in [4] it was 3.56% (inactive); in test [9], -10.7% (inactive). Besides, the nuclei count in test [2] was found to be 110%. Moreover, the z-score is -0.165 in [3] (setting [10]), 0.756 in test [3] (setting [11]) and -2.32 in test [3] (setting [12]). Moreover, in [5], the fluorescence slope was -0.445 (inactive). The NADPH fluorescence slope in test [6] is -0.000372 (inactive). Moreover, in test [7], the slope is 0.00647 (inactive). Further, the call in test [8] was inactive.
For `CN1C2C=C3C(C#N)=C(N)C(C#N)(C#N)[C@@H](c4ccsc4)[C@@H]3C1CC2` (some centres undefined), in test [1], the cell count came to 589. The inhibition in [1] is -9.3% (inactive); in test [2], 24% (inactive); in test [4] it was 28.1% (inactive); in test [9], 6.82% (inactive). Also, the nuclei count in [2] turned out to be 148%. The values for the z-score in test [3] (setting [10]), in test [3] (setting [11]) and in [3] (setting [12]) were 1.76, -1 and -0.0532, respectively. Besides, the fluorescence slope in [5] was -0.396 (inactive). For the same compound, in [6], the NADPH fluorescence slope was 4.1e-06 (inactive). In addition, in test [7], the slope was 0.00648 (inactive). Besides, in test [8], the call was inactive.
Take `CCCCOc1ccc(C(=O)OC2CC(C)N(C)CC2C)cc1` (centres undefined): the cell count in test [1] is 358. Moreover, the inhibition in [1] was -21.6% (inactive); in test [2] it was -186% (inactive); in test [4], -14% (inactive); in test [9], 144% (active). For the same compound, the nuclei count in test [2] stood at 155%. The z-score is -0.354 in test [3] (setting [10]), -1.1 in test [3] (setting [11]) and -0.696 in test [3] (setting [12]). In test [5], the fluorescence slope was -0.46 (inactive). The NADPH fluorescence slope in test [6] was -0.000115 (inactive). In addition, the slope in test [7] is 0.00554 (inactive). In addition, in test [8], the outcome was inactive.
Take `CCOC(=O)CCCCC(=O)NC(CO)C(=O)NC` (centres undefined): in test [1], the cell count is 573. The inhibition in [1] was -3.8% (inactive); in test [2] it was -97.8% (inactive); in [4], 22.1% (inactive); in [9] it was -2.9% (inactive). In test [2], this compound gave a nuclei count of 204%. Moreover, the values for the z-score in test [3] (setting [10]), in test [3] (setting [11]) and in test [3] (setting [12]) were -1.05, 1.41 and -0.705, respectively. In addition, in [5], the fluorescence slope was -0.374 (inactive). Further, in test [6], the NADPH fluorescence slope is -2.1e-05 (inactive). Moreover, the slope in [7] is 0.00506 (inactive). Further, in test [8], the result was inactive.
Regarding `COC(=O)CSc1nnc2n(-c3ccc(OC)cc3)c(=O)c3c4c(sc3n12)CCCCC4`, in [1], the cell count was 607. Besides, the inhibition in test [1] was -2.8% (inactive); in test [2], -233% (inactive); in [4] it was 1.04% (inactive); in test [9] it was -10.1% (inactive). This compound had a nuclei count in test [2] of 149%. Moreover, the z-score in test [3] (setting [10]) was -0.0268; in test [3] (setting [11]), 0.911; in test [3] (setting [12]) it was -4.12. Moreover, the fluorescence slope in test [5] is -0.411 (inactive). The NADPH fluorescence slope in test [6] is -4.4e-05 (inactive). Moreover, the slope in test [7] is 0.00667 (inactive). The call in test [8] was inactive.
